Assay results published in ChEMBL document CHEMBL3632531, “Cafestol, a Bioactive Substance in Coffee, Stimulates Insulin Secretion and Increases Glucose Uptake in Muscle Cells: Studies in Vitro” (2015).
Calls of active or inactive are those of the source. No cut-off for these calls is given here.

Columns and labels:
[1] = (§1) Increase in glucose-stimulated insulin secretion in rat INS-1E cells at 1 uM after 60 mins in presence of 16.7 mM glucose; type: functional
In short: (§2)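 INS-1E cells were pre-cultured 72 h, then preincubated 15 min in M-KRB (pH 7.4, 1% BSA). They were exposed for 60 min at 37 °C to test agent diluted from a 10−3 M DMSO stock to final 10−12–10−6 M in M-KRB with 16.7 mM glucose, with DMSO equalized across solutions. Insulin in the supernatant was measured by RIA (anti-insulin antibody, 125I-insulin tracer, rat insulin standard), and cell protein by Bradford. Mean ± SEM is reported against the 16.7 mM glucose control.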

[2] = Increase in glucose-stimulated insulin secretion in rat INS-1E cells at 10^-10 M after 60 mins in presence of 16.7 mM glucose; type: functional; in short: as §2
[3] = Increase in glucose-stimulated insulin secretion in rat INS-1E cells at 10^-8 M after 72 hrs in presence of 16.7 mM glucose; type: functional
In short: (§3)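 INS-1E cells were seeded and grown 72 h at 37 °C in growth medium containing test agent at final 10−12, 10−10 or 10−8 M, with DMSO equalized. After a 15 min preincubation in M-KRB, cells were stimulated 60 min with M-KRB at 3.3 or 16.7 mM glucose. Supernatant insulin was measured by RIA. Mean ± SEM is compared with the control at the matching glucose level.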

[4] = Increase in glucose-stimulated insulin secretion in rat INS-1E cells at 10^-8 M after 60 mins in presence of 16.7 mM glucose; type: functional; in short: as §2
[5] = Increase in deoxy-D-glucose 2-[1.2-3H(N)] uptake in human Skeletal muscle cells at 10^-8 M after 72 hrs by scintillation counter relative to control; type: functional
In short: (§4)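 Differentiated human skeletal muscle cells (2 weeks in differentiation medium, until multinucleated syncytia were visible) were exposed for 72 h to test agent at 10−8 to 10−12 M. Cells were then given a 15 min pulse at 37 °C in modified KRB with 0.1% BSA, 0.1 mM glucose, tritiated deoxy-D-glucose and 100 nM insulin. Uptake was stopped with washes in 50 mM glucose, cells were lysed in NaOH, and counts per min were read by scintillation and compared with untreated control.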

[6] = species: Homo sapiens; test: Effect on deoxy-D-glucose 2-[1.2-3H(N)] uptake in human Skeletal muscle cells at 10^-12 to 10^-10 M after 72 hrs by scintillation counter; type: functional; in short: as §4
[7] = Increase in glucose-stimulated insulin secretion in rat INS-1E cells at 10^-10 M after 72 hrs in presence of 16.7 mM glucose; type: functional; in short: as §3
[8] = Increase in glucose-stimulated insulin secretion in rat INS-1E cells at 10^-8 M after 72 hrs in presence of 3.3 mM glucose; type: functional; in short: as §3
[9] = Decrease in glucose-stimulated insulin secretion in rat INS-1E cells at 10^-12 M after 72 hrs in presence of 3.3 mM glucose; parameters: scale not given: the % may be the effect or the level left
[10] = system: INS-1E; test: as §1; type: functional; in short: as §2

Row | Structure (SMILES) | Activity [1] [%] | Activity [2] [%] | Activity [3] [%] | Activity [4] [%] | Activity [5] [%] | Activity [6] | Activity [7] [%] | Activity [8] [%] | Activity [9] [%] | Activity [10]
1 | O=C(O)/C=C/c1ccc(O)c(O)c1 [CAFFEIC ACID] | 9 | 9 | 16 | 18 | – | – | – | – | – | –
2 | CN(CCOc1ccc(CC2SC(=O)NC2=O)cc1)c1ccccn1 (stereo not given) [ROSIGLITAZONE] | – | – | – | – | 7 | – | – | – | – | –
3 | C[C@@]12CCc3occc3[C@H]1CC[C@@]13C[C@@H](CC[C@H]12)[C@@](O)(CO)C3 [CAFESTOL] | 16 | 12 | 34 | 12 | 8 | inactive | 68 | 27 | 15 | –
4 | O=C(/C=C/c1ccc(O)c(O)c1)O[C@@H]1C[C@](O)(C(=O)O)C[C@@H](O)[C@H]1O | – | – | – | – | – | – | – | – | – | Active
